Measurements taken from ChEMBL document CHEMBL2040794, “Synthesis and structure-activity analysis of new phosphonium salts with potent activity against African trypanosomes” (J Med Chem, 2012).
Calls of active or inactive are those of the source. The calls are words filed in the database; no cut-off is given here.

Legend:
[1] = system: Trypanosoma brucei rhodesiense; assay: Antitrypanosomal activity against Trypanosoma brucei rhodesiense STIB900 infected in rat L6 cells after 72 hrs by alamar blue assay; type: functional, organism-based; conditions: Trypanosoma brucei, STIB900, 72 h
L6 = assay: Cytotoxicity against rat L6 cells after 72 hrs by alamar blue assay; type: cell-based; conditions: Rattus norvegicus, L6, 72 h
[2] = system: Trypanosoma brucei brucei; assay: Antitrypanosomal activity against wild type Trypanosoma brucei brucei Lister 427 after 3 days by alamar blue assay; type: functional, organism-based; conditions: Trypanosoma brucei, Lister 427, 72 h
Method in brief: (§1)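 Bloodstream-form T. b. brucei (wild-type s427; TbAT1-KO, made from s427 by TbAT1 deletion; B48, selected from TbAT1-KO in vitro on pentamidine, lacking functional HAPT1). Cells were exposed to compound for 48 h, then resazurin (Alamar blue) was added for a further 24 h. A single fluorescence reading gave EC50.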

[3] = system: Trypanosoma brucei brucei; assay: Antitrypanosomal activity against diminazene aceturate-resistant TbAT1 gene-deficient Trypanosoma brucei brucei AT1-KO after 3 days by alamar blue assay; type: functional, organism-based; conditions: Trypanosoma brucei, AT1-KO, 72 h; method in brief: as §1
[4] = system: Trypanosoma brucei brucei; assay: Antitrypanosomal activity against diminazene-, pentamidine-, and melaminophenyl arsenical-resistant HAPT1-deficient Trypanosoma brucei brucei B48 after 3 days by alamar blue assay; type: functional, organism-based; conditions: Trypanosoma brucei, B48, 72 h; method in brief: as §1
[5] = Inhibition of Trypanosoma brucei brucei HAPT1 assessed as [3H]-pentamidine uptake after 60 secs by scintillation counting
Method in brief: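 HAPT1 transport: late-log T. b. brucei grown in HMI-9 + 10% FBS, washed into HEPES/bicarbonate assay buffer with 14 mM glucose, pH 7.3. [³H]-pentamidine at 30 nM final for 60 s with inhibitor; stopped with 2 mM ice-cold unlabeled pentamidine and spin through oil. Scintillation counting, sigmoid fit for Ki; triplicates, ≥3 independent experiments.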

[6] = Inhibition of Trypanosoma brucei brucei LAPT1 assessed as [3H]-pentamidine uptake after 120 secs by scintillation counting
Method in brief: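 LAPT1 transport: late-log trypanosomes from HMI-9/10% FBS culture washed into pH 7.3 HEPES-bicarbonate-glucose buffer; 1 μM final [³H]-pentamidine uptake over 120 s with competitor. Uptake terminated with 2 mM ice-cold pentamidine and oil centrifugation; counted by scintillation, Ki from sigmoid curves; triplicate, at least three separate occasions.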

[7] = Selectivity index, ratio of EC50 for rat L6 cells to EC50 for Trypanosoma brucei rhodesiense STIB900; type: toxicity, cell-based; conditions: L6 cells, read-out: Ratio EC50
Method in brief: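 Ratio of EC₅₀ in L6 cells to EC₅₀ against T. b. rhodesiense STIB900, both from Alamar blue assays.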

[8] = system: Trypanosoma brucei brucei; assay: Resistance factor, ratio of EC50 for diminazene aceturate-resistant TbAT1 gene-deficient Trypanosoma brucei brucei AT1-KO to EC50 for wild type Trypanosoma brucei brucei Lister 427; type: functional
Method in brief: (§2)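 Resistance factor is the EC50 in the resistant line (TbAT1-KO or B48) divided by the EC50 in wild-type s427. […] Resistant and wild-type EC50s were compared by Student t-test.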

[9] = system: Trypanosoma brucei brucei; assay: Resistance factor, ratio of EC50 for diminazene-, pentamidine-, and melaminophenyl arsenical-resistant HAPT1-deficient Trypanosoma brucei brucei B48 to EC50 for wild type Trypanosoma brucei brucei Lister 427; type: functional; method in brief: as §2
[10] = Cytotoxicity against human HEK cells after 3 days by alamar blue assay; type: cell-based, HEK293; conditions: Homo sapiens, HEK293, 72 h
Method in brief: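 Human embryonic kidney cells tested by resazurin (Alamar blue) assay: 48 h with compound, then 24 h more after dye addition, single reading; EC₅₀ derived.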

[11] = Selectivity index, ratio of EC50 for human HEK cells to EC50 for wild type Trypanosoma brucei brucei Lister 427; type: toxicity, cell-based, HEK293; conditions: HEK cells, read-out: Ratio EC50
Method in brief: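 Ratio of EC₅₀ in HEK cells to EC₅₀ in wild-type T. b. brucei s427, both from resazurin assays.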

[12] = system: Trypanosoma brucei brucei; assay: Antitrypanosomal activity against Trypanosoma brucei brucei bloodstream forms assessed as decrease in cell count at EC50 after 36 hrs by hemocytometric analysis; type: functional, organism-based
Method in brief: (§3)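 Bloodstream-form T. b. brucei cultures started at 10⁵ cells/mL, with or without a range of compound concentrations (0.05, 0.25, 1 μM for the example shown) present continuously. Cell density tracked over 48 h by manual hemocytometer counts done in triplicate; mean values plotted.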

[13] = system: Trypanosoma brucei brucei; assay: Antitrypanosomal activity against Trypanosoma brucei brucei bloodstream forms assessed as decrease in cell count at 2 times EC50 after 12 hrs by hemocytometric analysis; type: functional, organism-based; method in brief: as §3
[14] = system: Trypanosoma brucei brucei; assay: Antitrypanosomal activity against Trypanosoma brucei brucei bloodstream forms assessed as decrease in cell count at 0.25 uM treated for 48 hrs followed by washout after 30 mins and measured after 48 hrs by hemocytometric analysis; type: functional, organism-based
Method in brief: (§4)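 T. b. brucei bloodstream forms seeded at 10⁵ cells/mL with 0.25 μM compound; drug removed by centrifugation (1100g) after 30 min or 4 h and cells resuspended in drug-free fresh medium, or fresh medium still containing 0.25 μM compound; drug-free control run alongside. Growth followed over 48 h by microscopic hemocytometer counts in triplicate, averages reported.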

[15] = system: Trypanosoma brucei brucei; assay: Antitrypanosomal activity against Trypanosoma brucei brucei bloodstream forms assessed as decrease in cell count at 0.25 uM treated for 48 hrs followed by washout after 4 hrs by hemocytometric analysis; type: functional, organism-based; method in brief: as §4
[16] = system: Trypanosoma brucei brucei; assay: Antitrypanosomal activity against Trypanosoma brucei brucei bloodstream forms assessed as decrease in cell count at 0.25 uM treated for 48 hrs followed by washout after 4 hrs measured after 44 hrs by hemocytometric analysis; type: functional, organism-based; method in brief: as §4
[17] = system: Trypanosoma brucei brucei; assay: Antitrypanosomal activity against wild type Trypanosoma brucei brucei Lister 427 assessed as decrease in viability at 70 to 120 times EC50 after 8 hrs by propidium iodide staining-based fluorescence microscopic analysis; type: functional, organism-based
Method in brief: (§5)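 Real-time propidium iodide integrity assay: 5 × 10⁵ trypanosomes per well in HMI-9 plus 10% FBS containing 9 μM PI, 37 °C, 5% CO₂. Fluorescence read on a plate fluorimeter (ex 544/em 620 nm) every 2 min for 250 cycles, more than 8 h. Strains run in parallel on one plate.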

[18] = system: Trypanosoma brucei brucei; assay: Antitrypanosomal activity against wild type Trypanosoma brucei brucei Lister 427 assessed as decrease in viability at > 3.3 uM after 8 hrs by propidium iodide staining-based fluorescence microscopic analysis; type: functional, organism-based; method in brief: as §5
[19] = system: Trypanosoma brucei brucei; assay: Antitrypanosomal activity against diminazene aceturate-resistant TbAT1 gene-deficient Trypanosoma brucei brucei AT1-KO assessed as decrease in viability at > 3.3 uM after 8 hrs by propidium iodide staining-based fluorescence microscopic analysis; type: functional, organism-based
Method in brief: (§6)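 Trypanosomes at 5 × 10⁵ cells/well in HMI-9 with 10% FBS and 9 μM propidium iodide, with compound at a range of concentrations. Fluorescence (ex 544, em 620 nm) was read every 2 min for 250 cycles (>8 h) at 37 °C and 5% CO2. All three strains ran in parallel on one plate, with drug-free controls.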

[20] = system: Trypanosoma brucei brucei; assay: (§7) Antitrypanosomal activity against diminazene-, pentamidine-, and melaminophenyl arsenical-resistant HAPT1-deficient Trypanosoma brucei brucei B48 harboring HAPT mutant gene assessed as decrease in viability at > 3.3 uM after 8 hrs by propidium iodide staining-based fluorescence microscopic analysis; type: functional, organism-based; method in brief: as §6
[21] = system: Trypanosoma brucei brucei; assay: Antitrypanosomal activity against diminazene aceturate-resistant TbAT1 gene-deficient Trypanosoma brucei brucei AT1-KO assessed as decrease in viability at 15 times EC50 after 8 hrs by propidium iodide staining-based fluorescence microscopic analysis; type: functional, organism-based; method in brief: as §6
[22] = system: Trypanosoma brucei brucei; assay: as §7, with “15 times EC50” for “> 3.3 uM”; type: functional, organism-based; method in brief: as §6
[23] = system: Trypanosoma brucei brucei; assay: Antitrypanosomal activity against wild type Trypanosoma brucei brucei Lister 427 assessed as decrease in viability at >700 times EC50 after 8 hrs by propidium iodide staining-based fluorescence microscopic analysis; type: functional, organism-based; method in brief: as §5

| Compound | EC50 [1] | EC50 (L6) | EC50 [2] | EC50 [3] | EC50 [4] | Ki [5] | Ki [6] | selectivity ratio [7] | Ratio EC50 [8] | Ratio EC50 [9] | EC50 [10] | selectivity ratio [11] | Activity [14] | Activity [15] | Activity [16] | also measured |
| --- | --- | --- | --- | --- | --- | --- | --- | --- | --- | --- | --- | --- | --- | --- | --- | --- |
| C[P+](C)(C)Cc1ccc(C(=O)c2ccc(C[P+](C)(C)C)cc2)cc1 | 127 µM | > 173 µM | > 100 µM | > 100 µM | > 100 µM | > 250 µM | > 250 µM |  |  |  |  |  |  |  |  |  |
| CC(=O)N(c1ccc(C[P+](c2ccc(C)cc2)(c2ccc(C)cc2)c2ccc(C)cc2)cc1)c1ccc(C[P+](c2ccc(C)cc2)(c2ccc(C)cc2)c2ccc(C)cc2)cc1.[Br-].[Br-] | 0.159 µM | 21.8 µM | 0.32 µM | 0.3 µM | 0.29 µM | 9.2 µM | 3.6 µM | 137 | 0.9 | 0.9 | > 300 µM | > 930 |  |  |  |  |
| CCCCCC[P+](CCCCCC)(CCCCCC)Cc1ccc(Oc2ccc(C[P+](CCCCCC)(CCCCCC)CCCCCC)cc2)cc1.[Br-].[Br-] | 0.109 µM | 1.03 µM | 0.037 µM | 0.045 µM | 0.041 µM | 53 µM | 7.2 µM | 9 | 1.2 | 1.1 | 22.1 µM | 593 | inactive | Active | Active | Activity [12]: Active; Activity [13]: Active |
| Cc1ccc([P+](Cc2ccc(Oc3ccc(C[P+](c4ccc(C)cc4)(c4ccc(C)cc4)c4ccc(C)cc4)cc3)cc2)(c2ccc(C)cc2)c2ccc(C)cc2)cc1.[Br-].[Br-] | 0.17 µM | 2.34 µM | 0.024 µM | 0.025 µM | 0.021 µM |  |  | 14 | 1 | 0.8 | 85.7 µM | 3570 | inactive | Active | Active |  |
| CCCCCC[P+](CCCCCC)(CCCCCC)Cc1ccc(Cc2ccc(C[P+](CCCCCC)(CCCCCC)CCCCCC)cc2)cc1.[Br-].[Br-] | 0.18 µM | 0.964 µM | 0.033 µM | 0.033 µM | 0.039 µM |  | 9.5 µM | 5 | 1 | 1.2 | 18.1 µM | 543 | inactive | Active | Active |  |
| CCCCC[P+](CCCCC)(CCCCC)Cc1ccc(C(=O)c2ccc(C[P+](CCCCC)(CCCCC)CCCCC)cc2)cc1.[Br-].[Br-] | 0.289 µM | 8.7 µM | 0.2 µM | 0.17 µM | 0.18 µM | 5.2 µM | 2.2 µM | 30 | 0.8 | 0.9 | 66.8 µM | 338 |  |  |  | Activity [17]: Active; Activity [18]: Active; Activity [19]: Active; Activity [20]: Active; Activity [21]: Active; Activity [22]: Active |
| N=C(N)c1ccc(OCCCCCOc2ccc(C(=N)N)cc2)cc1 [PENTAMIDINE] |  |  | 0.008 µM | 0.009 µM | 0.567 µM | 0.036 µM | 56.2 µM |  | 1.1 | 70.9 |  |  |  |  |  |  |
| Cc1ccc(C[P+](c2ccccc2)(c2ccccc2)c2ccccc2)cc1 |  |  |  |  |  |  |  |  |  |  |  |  |  |  |  | Activity [23]: Active |
